From ChEMBL document CHEMBL3739340, “Synthesis and Evaluation of Novel Erlotinib-NSAID Conjugates as More Comprehensive Anticancer Agents” (ACS Med Chem Lett, 2015) come the findings set out here.

The target of data set [1] is T1, Prostaglandin G/H synthase 1 (Ovis aries, UniProt P05979).
T1 sequence (P05979 whole entry): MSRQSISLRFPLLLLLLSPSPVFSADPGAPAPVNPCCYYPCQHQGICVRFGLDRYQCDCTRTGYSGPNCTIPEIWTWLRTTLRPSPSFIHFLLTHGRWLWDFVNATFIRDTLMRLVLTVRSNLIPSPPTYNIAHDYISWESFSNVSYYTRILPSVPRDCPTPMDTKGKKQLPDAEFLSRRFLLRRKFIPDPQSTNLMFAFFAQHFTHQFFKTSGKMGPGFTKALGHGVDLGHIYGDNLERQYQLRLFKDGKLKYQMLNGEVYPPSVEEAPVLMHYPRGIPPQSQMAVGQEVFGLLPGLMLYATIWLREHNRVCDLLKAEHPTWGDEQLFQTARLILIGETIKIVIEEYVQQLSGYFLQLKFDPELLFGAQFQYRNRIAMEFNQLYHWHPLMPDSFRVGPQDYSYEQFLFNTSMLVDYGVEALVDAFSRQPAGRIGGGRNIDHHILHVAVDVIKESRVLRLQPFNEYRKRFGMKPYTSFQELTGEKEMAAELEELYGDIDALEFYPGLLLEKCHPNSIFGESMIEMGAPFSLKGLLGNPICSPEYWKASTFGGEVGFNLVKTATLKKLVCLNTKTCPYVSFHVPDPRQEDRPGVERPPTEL
Briefly: Inhibition of Ovine COX-1 preincubated for 15 mins by fluorescence analysis.

The target of data set [2] is Epidermal growth factor receptor (Homo sapiens, UniProt P00533). The data set can be described thus: Inhibition of EGFR (unknown origin) using tyrosine 4 as substrate by fluorescence analysis.
Sequence of Epidermal growth factor receptor (P00533 whole entry): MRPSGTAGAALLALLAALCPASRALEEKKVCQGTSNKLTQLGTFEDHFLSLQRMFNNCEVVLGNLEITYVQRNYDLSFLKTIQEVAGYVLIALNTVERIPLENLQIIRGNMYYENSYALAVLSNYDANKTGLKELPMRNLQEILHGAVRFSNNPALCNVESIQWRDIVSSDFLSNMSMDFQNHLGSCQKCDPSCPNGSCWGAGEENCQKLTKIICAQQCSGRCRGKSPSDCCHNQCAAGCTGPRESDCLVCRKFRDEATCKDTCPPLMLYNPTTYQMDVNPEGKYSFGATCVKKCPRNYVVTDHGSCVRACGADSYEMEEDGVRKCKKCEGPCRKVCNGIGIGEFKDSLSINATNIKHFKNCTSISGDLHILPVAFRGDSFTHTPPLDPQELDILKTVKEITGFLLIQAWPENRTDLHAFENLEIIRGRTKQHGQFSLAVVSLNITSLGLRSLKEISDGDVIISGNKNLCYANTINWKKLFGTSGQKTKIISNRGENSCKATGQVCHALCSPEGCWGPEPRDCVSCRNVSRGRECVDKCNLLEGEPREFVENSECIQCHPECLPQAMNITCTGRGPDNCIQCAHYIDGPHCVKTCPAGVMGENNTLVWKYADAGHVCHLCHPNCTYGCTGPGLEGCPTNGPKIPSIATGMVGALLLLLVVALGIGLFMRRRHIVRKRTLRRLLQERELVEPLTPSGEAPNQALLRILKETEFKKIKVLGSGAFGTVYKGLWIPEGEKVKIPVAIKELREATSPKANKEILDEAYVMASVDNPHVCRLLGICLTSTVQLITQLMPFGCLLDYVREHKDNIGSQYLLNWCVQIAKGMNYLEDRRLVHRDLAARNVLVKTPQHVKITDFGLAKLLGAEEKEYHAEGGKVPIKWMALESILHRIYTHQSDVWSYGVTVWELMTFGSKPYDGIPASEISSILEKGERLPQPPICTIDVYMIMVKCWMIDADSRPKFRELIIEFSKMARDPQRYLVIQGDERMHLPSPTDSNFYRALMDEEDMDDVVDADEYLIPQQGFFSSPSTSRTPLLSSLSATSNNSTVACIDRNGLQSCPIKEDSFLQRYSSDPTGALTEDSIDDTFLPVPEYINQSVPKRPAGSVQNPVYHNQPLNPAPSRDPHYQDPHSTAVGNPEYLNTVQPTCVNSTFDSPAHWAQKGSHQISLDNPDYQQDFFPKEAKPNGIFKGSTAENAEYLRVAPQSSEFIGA
Data set [3] can be described thus: Antiproliferative activity against human HCC827 cells after 72 hrs by CCK-8 assay. Conditions: HCC827, 72 h; call rule not given here. Format: functional, cell-based. Background: Tetrazolium dyes change colour on reduction, which living cells bring about.
The subject of a further data set is A-431. Briefly: Antiproliferative activity against human A431 cells after 72 hrs by CCK-8 assay. The format is functional, cell-based.
Data set [4] is described as follows: Drug level in human HCC827 cells treated with 2-(4-(3-ethynylphenylamino)-6-(2-methoxyethoxy)quinazolin-7-yloxy)ethyl 2-(6-methoxynaphthalen-2-yl)propanoate by LC-MS/MS analysis. The format is ADME, cell-based. Summed up: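 Conjugate added to culture medium (containing active serum) and incubated with HCC827 tumor cells for up to 24 h. Samples taken over time to follow hydrolysis of the conjugate and release of the parent molecules.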

Where [5] appears, read: Homo sapiens, A-431, 72 h, read-out: IC50.

Each structure is given as a SMILES string.

Consider `CC1=C(CC(=O)O)c2cc(F)ccc2/C1=C\c1ccc([S+](C)[O-])cc1` (stereo not drawn), for which the IC50 in data set [1] is 16000 nM; in data set [2], greater than 10000 nM.
On to `C#Cc1cccc(Nc2ncnc3cc(OCCOC(=O)c4ccc(C(=O)Nc5ccc6c(c5)C(C)(C)CCC6(C)C)cc4)c(OCCOC(=O)c4ccc(C(=O)Nc5ccc6c(c5)C(C)(C)CCC6(C)C)cc4)cc23)c1`, for which the IC50 was greater than 10000 nM in data set [3], greater than 10000 nM in data set [1], 880 nM in data set [2] and “Not Active” with A-431 (a-431).
`C#Cc1cccc(Nc2ncnc3cc(OCCOC(=O)CC4=C(C)/C(=C\c5ccc([S+](C)[O-])cc5)c5ccc(F)cc54)c(OCCOC)cc23)c1` (stereo not drawn): the IC50 in data set [3] is 300 nM; in data set [1], greater than 10000 nM; in data set [2], 31 nM; in the data set with A-431 (setting [5]), 5400 nM.
With `C#Cc1cccc(Nc2ncnc3cc(OCCOC(=O)Cc4c(C)n(C(=O)c5ccc(Cl)cc5)c5ccc(OC)cc45)c(OCCOC(=O)Cc4c(C)n(C(=O)c5ccc(Cl)cc5)c5ccc(OC)cc45)cc23)c1`, the IC50 in data set [3] is 1600 nM; in data set [1], 31400 nM; in data set [2], 33 nM; in the data set on A-431 (setting [5]), greater than 10000 nM.
In the case of `CC(C(=O)O)c1cccc(C(=O)c2ccccc2)c1` (stereo not drawn) [KETOPROFEN], the IC50 was 67 nM in data set [1] and greater than 10000 nM in data set [2].
On to `C#Cc1cccc(Nc2ncnc3cc(OCCOC)c(OCCOC(=O)C(C)c4ccc5cc(OC)ccc5c4)cc23)c1` (stereo not drawn), for which the IC50 amounted to 500 nM in data set [3] and 5000 nM in the data set on A-431 (setting [5]).
For `C#Cc1cccc(Nc2ncnc3cc(OCCOC(=O)C(C)c4cccc(C(=O)c5ccccc5)c4)c(OCCOC(=O)C(C)c4cccc(C(=O)c5ccccc5)c4)cc23)c1` (stereo not drawn), in that order: 2100 nM and greater than 10000 nM.
As to `C#Cc1cccc(Nc2ncnc3cc(OCCOC(=O)C(C)c4ccc(CC(C)C)cc4)c(OCCOC)cc23)c1` (stereo not drawn), the IC50 in data set [3] turned out to be 400 nM; in data set [1] it was 44700 nM; in data set [2] it was 9 nM; in the data set with A-431 (setting [5]) it was 2200 nM.
In the case of `C#Cc1cccc(Nc2ncnc3cc(OCCOC(=O)C(C)c4ccc5cc(OC)ccc5c4)c(OCCOC(=O)C(C)c4ccc5cc(OC)ccc5c4)cc23)c1` (stereo not drawn), the IC50 is 2300 nM in data set [3], greater than 10000 nM in data set [1], 390 nM in data set [2] and “Not Active” with A-431 (a-431).
`C#Cc1cccc(Nc2ncnc3cc(OCCOC(=O)Cc4c(C)n(C(=O)c5ccc(Cl)cc5)c5ccc(OC)cc45)c(OCCOC)cc23)c1`: the 50% inhibitory concentration (IC50) in data set [3] was 900 nM; in data set [1], 11300 nM; in data set [2] it was 27 nM; in the data set with A-431 (setting [5]), greater than 10000 nM.
Taken in the same sequence, the figures for `C#Cc1cccc(Nc2ncnc3cc(OCCOC(=O)c4ccc(C(=O)Nc5ccc6c(c5)C(C)(C)CCC6(C)C)cc4)c(OCCOC)cc23)c1` were 200 nM, greater than 10000 nM, 32 nM and greater than 10000 nM.
Taken in the same sequence, the figures for `C#Cc1cccc(Nc2ncnc3cc(OCCOC(=O)CC4=C(C)/C(=C/c5ccc([S+](C)[O-])cc5)c5ccc(F)cc54)c(OCCOC(=O)CC4=C(C)/C(=C/c5ccc([S+](C)[O-])cc5)c5ccc(F)cc54)cc23)c1` (stereo not drawn) were 3500 nM, greater than 10000 nM, 27 nM and greater than 10000 nM.
Regarding `C#Cc1cccc(Nc2ncnc3cc(OCCOC)c(OCCOC(=O)CC4=C(C)/C(=C\c5ccc([S+](C)[O-])cc5)c5ccc(F)cc54)cc23)c1` (stereo not drawn), the IC50 in data set [3] was found to be 400 nM; in the data set with A-431 (setting [5]) it was 4800 nM.
With `COc1ccc2cc(C(C)C(=O)O)ccc2c1` (racemic), the IC50 in data set [2] was greater than 10000 nM. Besides, the Drug metabolism entry in data set [4] was “metabolite_detected”.
Take `C#Cc1cccc(Nc2ncnc3cc(OCCOC)c(OCCOC(=O)C(C)c4ccc(CC(C)C)cc4)cc23)c1` (stereo not drawn): the IC50 (in data set [3]; in the data set with A-431 (setting [5])) was greater than 10000 nM each time.
The compound `CC(=O)Oc1ccccc1C(=O)O` [ASPIRIN] showed an IC50 in data set [2] greater than 10000 nM.
`C#Cc1cccc(Nc2ncnc3cc(OCCOC)c(OCCOC(=O)Cc4c(C)n(C(=O)c5ccc(Cl)cc5)c5ccc(OC)cc45)cc23)c1`: the figures for the IC50 (in data set [3]; with A-431 (setting [5])) were 1200 nM and greater than 10000 nM, respectively.
For the compound `C#Cc1cccc(Nc2ncnc3cc(OCCO)c(OCCOC)cc23)c1`, the IC50 in data set [3] was 14 nM; in data set [1], greater than 10000 nM; in data set [2], 1 nM; in the data set with A-431 (setting [5]) it was 1270 nM. In data set [4], the Drug metabolism result is “metabolite_detected”.
As for `C#Cc1cccc(Nc2ncnc3cc(OCCOC)c(OCCOC)cc23)c1` [ERLOTINIB], the IC50 in data set [1] was greater than 10000 nM.
On to `C#Cc1cccc(Nc2ncnc3cc(OCCOC)c(OCCOC(=O)c4ccccc4OC(C)=O)cc23)c1`, for which the IC50 in data set [3] was 100 nM; in the data set with A-431 (setting [5]), greater than 10000 nM.
In data set [2], `COc1ccc2c(c1)c(CC(=O)O)c(C)n2C(=O)c1ccc(Cl)cc1` [INDOMETHACIN] gave an IC50 greater than 10000 nM.
On to `C#Cc1cccc(Nc2ncnc3cc(OCCOC)c(OCCOC(=O)C(C)c4cccc(C(=O)c5ccccc5)c4)cc23)c1` (stereo not drawn), for which the results for the IC50 (in data set [3]; in the data set on A-431 (setting [5])) were 300 nM and 1700 nM, respectively.
Regarding `C#Cc1cccc(Nc2ncnc3cc(OCCOC(=O)c4ccccc4OC(C)=O)c(OCCOC)cc23)c1`, the IC50 in data set [3] is 100 nM; in data set [1], greater than 10000 nM; in data set [2], 5 nM; in the data set with A-431 (setting [5]), 1800 nM.
On to `CC(C)Cc1ccc(C(C)C(=O)O)cc1` (stereo not drawn) [IBUPROFEN], for which the IC50 in data set [2] was greater than 10000 nM.
As to `C#Cc1cccc(Nc2ncnc3cc(OCCOC(=O)C(C)c4ccc(CC(C)C)cc4)c(OCCOC(=O)C(C)c4ccc(CC(C)C)cc4)cc23)c1` (stereo not drawn), the IC50 in data set [3] is 16500 nM; in data set [1], greater than 10000 nM; in data set [2], greater than 10000 nM; with A-431 (a-431), “Not Active”.
As to `C#Cc1cccc(Nc2ncnc3cc(OCCOC(=O)c4ccccc4OC(C)=O)c(OCCOC(=O)c4ccccc4OC(C)=O)cc23)c1`, the IC50 was 900 nM in data set [3], 39600 nM in data set [1], 34 nM in data set [2] and greater than 10000 nM with A-431 (setting [5]).

In general, IC50 refers to the concentration that inhibits the measured activity by half.
